M5 PAM: CHRM5 positive allosteric modulation; P08912; CHO-K1 hM5, Fluo-8 calcium, ACh EC20 PAM; 0% = ACh EC20, 100% = ACh EC100; activation, % at 3 µM; hit rate 0.3% among 360,000; AID 624038;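 active means activation above the run cutoff, the mean activation of all test compounds plus 3 SD, cut at about 18% in these data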
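System: CHO-K1 cell line with stable human muscarinic M5 receptor expression | Also added: EC20 acetylcholine as agonist stimulus | Compound: One concentration, 3 µM final (nominal) | Timing: Fluo-8 loading 80 min at 37 °C plus 30 min room temperature | Measured by: Fluo-8 calcium dye fluorescence, kinetic read | Read-out basis: % activation, ACh-normalized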
CHRM5 antagonist: CHRM5 antagonism in calcium assay | P08912 | hit rate 0.59% among 360,000 | CHO-hM5 cells, Fluo-8 calcium fluorescence, ACh EC80 | inhibition, % at 3 µM;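 active means inhibition above a per-plate cutoff, the mean of that plate's test compounds plus 3 SD, cut at about 27% in these data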;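 further: 0% = acetylcholine EC80 with DMSO and 100% = DMSO without agonist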
CHRM4 antagonist: antagonists of human muscarinic M4 receptor (CHRM4). P08173. CHO-hM4 cells, ACh EC80, Fluo-8 calcium fluorescence. inhibition, % at 3 µM. hit rate 0.73% among 360,000. AID 624125;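 active means inhibition above its plate's cutoff, the mean inhibition of sample wells plus 3 SD, cut at about 27% in these data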;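 further: 0% = acetylcholine EC80 with DMSO and 100% = DMSO without agonist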
Target sequence (P08173 whole entry, looked up): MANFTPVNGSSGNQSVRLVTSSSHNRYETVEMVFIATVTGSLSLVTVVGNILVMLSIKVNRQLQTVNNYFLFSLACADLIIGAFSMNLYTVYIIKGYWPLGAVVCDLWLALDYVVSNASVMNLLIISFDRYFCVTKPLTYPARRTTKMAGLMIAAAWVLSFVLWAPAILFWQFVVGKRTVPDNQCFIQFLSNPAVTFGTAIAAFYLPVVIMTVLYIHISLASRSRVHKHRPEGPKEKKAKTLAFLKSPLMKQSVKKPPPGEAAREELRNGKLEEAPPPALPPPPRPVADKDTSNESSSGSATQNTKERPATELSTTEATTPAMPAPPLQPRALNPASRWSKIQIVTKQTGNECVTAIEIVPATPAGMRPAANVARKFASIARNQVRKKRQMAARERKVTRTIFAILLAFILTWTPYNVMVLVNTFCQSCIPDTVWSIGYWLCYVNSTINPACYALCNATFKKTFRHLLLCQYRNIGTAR
M4 ag: CHRM4 agonism in calcium assay. AID 624127. activation, % at 3 µM. CHO-K1 hM4/Gqi5, Fluo-8 calcium fluorescence; vehicle 0%, full acetylcholine response 100%. P08173. hit rate 0.14% among 360,000;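 active means activation above the run mean over all test wells plus 3 SD, cut at about 32% in these data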;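 further: peak over basal fluorescence ratio per well then scaled between controls; 0% = DMSO wells and 100% = acetylcholine at EC100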
M4 PAM: CHRM4 positive allosteric modulation; CHO-K1 hM4/Gqi5, Fluo-8 calcium fluorescence, ACh EC20; 0% = ACh EC20, 100% = maximal ACh; P08173; activation, % at 3 µM; hit rate 0.4% among 360,000;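 active means activation above its plate's cutoff, the mean activation of sample wells plus 3 SD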
M5 ag: agonists of human muscarinic M5 receptor (CHRM5); P08912; AID 624037; hit rate 0.19% among 360,000; CHO-K1 hM5 cells, Fluo-8 calcium fluorescence; 0% DMSO wells, 100% maximal acetylcholine response; activation, % at 3 µM;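 active means activation above the run's mean over test compounds plus 3 SD, cut at about 23% in these data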;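 further: signal is peak over basal fluorescence ratio across the kinetic read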
Numbers without * were called inactive. Shown are actives, neighbours in structure and some others; about 1.8% of the full set was active somewhere.

SMILES	M5 PAM	CHRM5 antagonist	CHRM4 antagonist	M4 ag	M4 PAM	M5 ag
CCCc1nc2c3ccccc3ccn2c1Cc1ccccc1	-21.8	28.0*	13.0	1.5	-16.7	-7.4
Cc1cccc(C(=O)NC(=S)NNC(=O)COc2c(C)cccc2C)c1	-1.9	-1.2	2.7	1.4	22.9*	-0.1
CCCCCC(=O)N1C[C@H](n2cc(C3CC3)nn2)[C@@H](O)C[C@@H]1c1ccccc1	1.3	4.1	-20.3	2.0	6.4	0.1
OCCNc1ncnc2c1ncn2[C@H]1CN(Cc2ccc(Cl)cc2)C[C@@H](CO)O1	-4.8	6.4	-11.8	0.7	6.5	1.1
OC(COc1ccc(C2C=CCC2)cc1)CN1CCCCC1 (centres undefined)	3.9	-3.8	4.5	1.9	-5.1	-6.1
COc1ccc(-c2oc3ccccc3c2C#CC(C)(C)O)cc1	0.3	-4.7	-6.8	-0.6	12.2	-1.7
O=C(Nc1cccc(Cl)c1)Nc1cc(S(=O)(=O)N2CCCCC2)ccc1Cl	-18.3	29.5*	15.7	9.5	-14.9	4.0
Cc1ccc(-n2c(SCC(N)=O)nc(O)cc2=O)cc1	-3.0	4.4	4.5	0.6	-1.0	0.5
O=C1C(c2c(O)[nH]c3ccccc23)=Nc2ccccc21	-0.3	-3.1	-12.6	2.7	-0.5	0.7
Cc1ccc(-n2ncc3c(N4CCCC4)ncnc32)c(C)c1	0.5	6.0	-1.0	-0.2	10.9	1.8
Cc1nc2ccc(NS(=O)(=O)c3ccc4c(c3)OCCO4)cc2s1	-13.2	24.9	27.1*	11.2	1.8	9.0
CN(C)CC/C=C1\c2ccc(F)cc2Sc2cc(F)c(Cl)cc21	-31.7	99.0*	98.8*	14.4	-17.6	-17.8
O=C(NC(c1ccc(-c2ccccc2)cc1)c1cnccn1)C1CCN(Cc2ccc3c(c2)OCO3)CC1 (centres undefined)	-4.3	5.4	-3.5	14.2	-11.1	0.0
O=C1c2ccccc2C(Nc2ccc(Cl)cn2)N1c1ccccn1 (centres undefined)	-1.2	3.7	-12.7	0.0	18.4*	-1.7
c1ccc(CCn2cnc3ccccc32)cc1	2.6	-3.6	-9.1	1.4	13.1	-5.4
CCN(CC)C(=O)[C@H]1C[C@H](CC(=O)NCCCOC)C(=O)N2CCc3c([nH]c4cc(CCC(=O)N(C)C)ccc34)[C@]12C	-3.5	5.3	4.5	-0.3	-5.3	-0.4
Cc1ccc(O)c(C(=O)c2cc(C#N)c(=O)n(-c3nccs3)c2)c1	-16.7	31.7*	25.9	57.4*	-18.4	33.8*
C[C@]12C=CC(=O)C=C1CC[C@H]1[C@@H]3C[C@@H](O)[C@](O)(C(=O)CO)[C@@]3(C)C[C@H](O)[C@@]12F	-17.9	0.3	-21.8	4.3	0.7	48.3*
C=C1C(=O)[C@]23C[C@H]1CCC2[C@@]1(C)C(C[C@@H]3O)[C@](C)(C(=O)OC)CC[C@@H]1OC(C)=O (some centres undefined)	-5.1	16.7	58.4*	15.9	-15.4	10.5
O=C1/C(=C\c2c(NCCOCCO)nc3ccccn3c2=O)SC(=S)N1Cc1ccco1	-9.8	18.9	23.6	19.4	-11.5	60.2*
COc1ccc(C2NCCc3c2[nH]c2ccccc32)cc1COc1ccc(F)cc1 (centres undefined)	3.4	12.2	36.8*	27.8	-4.1	6.8
Cn1c(Cc2ccccc2)nnc1SCc1nc2ccccc2c(=O)[nH]1	6.6	-9.0	-9.5	1.9	5.0	-0.2
Cc1ccc(/C(CSc2nccn2-c2ncc(C(F)(F)F)cc2Cl)=N\O)cc1	-5.4	0.1	8.5	4.6	-2.4	2.5
O=C(Nc1ccccc1)Nc1ccc(Br)cc1F	-19.0	28.0*	54.1*	7.1	-28.2	0.5
COC(=O)c1cccc(NC(=O)Nc2ccc(Cl)cc2)c1	-25.9	16.6	2.2	16.9	-8.9	3.0
SMILES	M5 PAM	CHRM5 antagonist	CHRM4 antagonist	M4 ag	M4 PAM	M5 ag
CCN(CC)CCNC(=O)c1ccc(NC(=O)c2cn(-c3ccccc3)nc2-c2cccs2)cc1	-18.3	16.1	10.2	7.5	-16.9	-10.4
O=C(NC(c1ccc(Cl)cc1)c1cnccn1)C1CCN(Cc2cccc(C(F)(F)F)c2)CC1 (centres undefined)	-2.8	3.4	-5.5	3.0	-1.1	-1.2
CCOc1ccccc1NC(=O)c1cc(-c2ccccn2)nc2ccccc12	-6.5	1.1	-2.6	10.9	-1.8	5.2
O=S(=O)(/N=S1/CC=CCN1S(=O)(=O)c1ccccc1)c1ccccc1 (centres undefined)	2.7	6.3	16.3	21.6	-7.2	25.6*
CC(=O)Nc1ccc(NC(=S)NC(=O)C2CC2)cc1	6.9	-5.2	4.0	1.1	24.6*	-1.9
COC(=O)c1cc2cc(Cl)ccc2nc1SC	3.6	6.6	-3.8	-0.8	-5.7	-0.8
CCC1CCCCN1CCCNC(=O)CSc1nc2nc(C)c(Cc3ccc(C)cc3)c(C)n2n1 (centres undefined)	-8.6	8.4	26.4*	0.9	-13.8	-8.0
CC1(C)CC(=O)C2=C(C1)NCN(Cc1ccccc1)C2	12.9	-10.6	-4.0	1.1	34.4*	5.8
CC1=CC(C)(C)N(C(=O)CNC2CCCC2)c2cc(C)ccc21	-31.2	36.8*	48.9*	-0.2	-26.9	-15.2
COc1ccc(C(=O)c2sc3nc(-c4ccccc4)ccc3c2N)cc1	-17.4	34.0*	15.4	12.6	-12.7	15.4
C/C=C\C(=O)Nc1cccc(C2=NOC3(C2)C[C@@H](C(N)=O)N(C(=O)c2ccc(Cl)cc2)C3)c1 (some centres undefined)	18.9*	0.8	-5.8	0.6	7.3	-1.9
Cc1c(Cl)cccc1NC(=S)NCC1COc2ccccc2O1 (centres undefined)	-20.1	38.6*	4.3	13.9	-14.2	-1.4
OC1(C#CCCN2CCCCC2)c2ccccc2-c2ccccc21	-35.1	90.4*	55.5*	0.7	-24.6	-16.9
NC(=O)CC1C(=O)N(c2ccccc2)C(=S)N1NC(=O)c1ccccc1 (centres undefined)	-3.8	7.3	0.1	0.1	-7.9	-2.9
C/C(=N\Nc1ccc(C(F)(F)F)cn1)c1ccncc1	8.5	1.4	-10.1	6.0	20.9*	-5.2
COc1cc(NC(=O)C2=C(N3CCOCC3)/C(=C\c3ccc(N(C)C)cc3)CCC2)cc(OC)c1OC	10.6	-6.5	3.4	0.7	21.4*	0.7
O=C(Cc1c[nH]c2ccccc12)NCC(=O)Nc1ccc(F)c(F)c1F	-1.1	8.3	-4.1	2.7	4.5	0.4
CN(C)CC/C=C1/c2ccc(F)cc2Sc2ccc(Cl)cc21	-29.0	98.7*	99.8*	11.8	-15.8	-18.8

Screening results (PubChem BioAssay)
